Columns and labels:
Format in all cases: cell-based
S1P4 receptor = target: T1, S1P4 receptor (Homo sapiens, UniProt O95977); assay: S1P4 functional antagonist assay; details: for fold less potent than the hit (1) at S1P4: versus hit compound 1
T1 sequence (O95977 1-384): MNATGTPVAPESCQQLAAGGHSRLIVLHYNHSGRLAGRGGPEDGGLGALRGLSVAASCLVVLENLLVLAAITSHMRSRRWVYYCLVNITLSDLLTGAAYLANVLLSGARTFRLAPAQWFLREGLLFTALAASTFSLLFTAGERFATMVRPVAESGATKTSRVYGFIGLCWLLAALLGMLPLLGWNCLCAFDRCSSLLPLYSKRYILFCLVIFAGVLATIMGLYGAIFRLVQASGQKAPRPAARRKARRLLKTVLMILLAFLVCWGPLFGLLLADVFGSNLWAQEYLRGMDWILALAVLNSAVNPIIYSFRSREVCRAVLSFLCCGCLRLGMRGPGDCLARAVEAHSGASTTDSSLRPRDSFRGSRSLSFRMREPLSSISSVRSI
Procedure, shortened: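 U2OS cells co-express a beta-arrestin/TEV protease fusion protein and a beta-lactamase reporter gene under the control of a UAS response element. Beta-lactamase expression is read as FRET from a cleavable, fluorogenic, cell-permeable beta-lactamase substrate. The test compound's antagonism of the S1P4 receptor is reported as an IC50.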

S1P1 = S1P1 (Homo sapiens, UniProt P21453); assay: S1P selectivity counter screen, functional assay at S1P1
Chain of S1P1 (P21453 whole entry, species assumed): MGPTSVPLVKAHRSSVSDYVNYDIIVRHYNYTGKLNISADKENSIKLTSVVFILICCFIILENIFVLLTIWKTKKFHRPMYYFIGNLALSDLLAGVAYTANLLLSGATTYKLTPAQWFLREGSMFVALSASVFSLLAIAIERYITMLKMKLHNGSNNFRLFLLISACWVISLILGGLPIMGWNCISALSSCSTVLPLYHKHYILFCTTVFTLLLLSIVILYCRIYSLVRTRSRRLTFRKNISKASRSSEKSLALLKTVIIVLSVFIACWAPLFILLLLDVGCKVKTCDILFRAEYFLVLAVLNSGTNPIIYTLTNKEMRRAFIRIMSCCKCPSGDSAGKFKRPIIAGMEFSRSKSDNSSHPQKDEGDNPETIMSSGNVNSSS

S1P2 = S1P2 (Homo sapiens, UniProt O95136); assay: S1P selectivity counter screen, functional assay at S1P2
Chain of S1P2 (O95136 whole entry, species assumed): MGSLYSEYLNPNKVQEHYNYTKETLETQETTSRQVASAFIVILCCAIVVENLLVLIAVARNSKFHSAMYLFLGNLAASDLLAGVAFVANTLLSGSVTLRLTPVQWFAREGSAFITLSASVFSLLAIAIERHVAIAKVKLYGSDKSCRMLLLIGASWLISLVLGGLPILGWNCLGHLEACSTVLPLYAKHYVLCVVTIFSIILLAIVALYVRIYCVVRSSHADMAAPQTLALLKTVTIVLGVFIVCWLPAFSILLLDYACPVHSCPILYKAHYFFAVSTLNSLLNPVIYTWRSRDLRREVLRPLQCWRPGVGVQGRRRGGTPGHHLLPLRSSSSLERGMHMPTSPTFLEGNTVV

S1P3 = S1P3 (Homo sapiens, UniProt Q99500); assay: S1P selectivity counter screen, functional assay at S1P3
Chain of S1P3 (Q99500 whole entry, species assumed): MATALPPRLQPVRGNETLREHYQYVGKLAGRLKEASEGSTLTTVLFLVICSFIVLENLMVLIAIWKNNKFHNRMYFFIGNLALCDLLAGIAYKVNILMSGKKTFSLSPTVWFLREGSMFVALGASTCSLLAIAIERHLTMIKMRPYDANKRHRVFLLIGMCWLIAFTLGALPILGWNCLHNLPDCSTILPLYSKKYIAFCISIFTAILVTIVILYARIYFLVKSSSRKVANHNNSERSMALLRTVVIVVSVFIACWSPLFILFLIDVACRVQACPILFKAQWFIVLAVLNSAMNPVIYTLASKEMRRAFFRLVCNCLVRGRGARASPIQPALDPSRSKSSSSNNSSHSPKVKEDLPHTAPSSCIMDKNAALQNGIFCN

Structure (SMILES): Cc1cccc(C)c1NC(=O)c1ccc(-c2cccc(Cl)c2)o1 [9b]
- fold less potent than the hit (1) at S1P4 (S1P4 receptor): 6 fold

Structure (SMILES): O=C(c1ccc(-c2cc(Cl)ccc2Cl)o1)N1CCc2ccccc21 [4j]
- S1P4 activity in words (S1P4 receptor): suppressed completely the activity

Structure (SMILES): Cc1cccc(C)c1NC(=O)c1ccc(-c2cc(Cl)ccc2Cl)o1 [compound 1, 5-(2,5-dichlorophenyl)-N-(2,6-dimethylphenyl)furan-2-carboxamide]
- IC50 (S1P1): > 25 µM
- IC50 (S1P2): > 25 µM
- IC50 (S1P3): > 25 µM

Structure (SMILES): Cc1cccc(C)c1NC(=O)c1ccc(-c2ccc(Cl)cc2Cl)o1 [9a]
- fold less potent than mono-chlorinated 9c at S1P4 (S1P4 receptor; versus 9c): 7 fold
- fold less potent than the hit (1) at S1P4 (S1P4 receptor): 25 fold

Structure (SMILES): Cc1cscc1-c1ccc(C(=O)Nc2c(C)cccc2C)o1 [9l]
- fold more potent than 9k at S1P4 (S1P4 receptor; versus 9k): 1.5 fold

Structure (SMILES): Cc1cccc(C)c1N(C)C(=O)c1ccc(-c2ccccc2Cl)o1 [9c]
- fold less potent than the hit (1) at S1P4 (S1P4 receptor): 3 fold

Structure (SMILES): Cc1cccc(C)c1NC(=O)c1ccc(-c2c(C)cccc2C)o1 [9j]
- S1P4 activity in words (S1P4 receptor): inactive

Structure (SMILES): Cc1cc(C)c(N(C)C(=O)c2ccc(-c3cc(Cl)ccc3Cl)o2)c(C)c1 [4r]
- fold less potent than the homolog 4q at S1P4 (S1P4 receptor; versus 4q): approximately 128 fold

Structure (SMILES): Cc1cc(CO)cc(C)c1NC(=O)c1ccc(-c2cc(Cl)ccc2Cl)o1 [4t]
- IC50 (S1P4 receptor): 0.036 µM
